From PubChem BioAssay
TNAP act mid DEA – human TNAP enzyme activators, primary screen, biochemical, luminescent, intermediate phosphate acceptor level | Alkaline phosphatase, tissue-nonspecific isozyme (Homo sapiens), P05186 | purified TNAP, CDP-star luminescence, 100 mM DEA, 30 min; hits give high values; scale: 0 levamisole-inhibited, 1 vehicle-only enzyme | activation factor at 20 µM | 64,000 tested, under 10 active | AID 813, 2007;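 active = activation factor of at least 2 at 20 µM, relative to controls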
Mac1 fbg enh – enhancers of CD11b/CD18 adhesion to fibrinogen, primary screen, K562 cells, luminescence; Integrin beta-2 (Homo sapiens) + Integrin alpha-M (Homo sapiens), P05107+P11215; ATPlite luminescence; activation, % at 10 µM; hit rate 0.07% among 93,000;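 active = 10 µM primary screen giving 50% or more activity, confirmed by 40% or more on retest at that dose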
Target sequence (P05107 whole entry, looked up, other chains not shown): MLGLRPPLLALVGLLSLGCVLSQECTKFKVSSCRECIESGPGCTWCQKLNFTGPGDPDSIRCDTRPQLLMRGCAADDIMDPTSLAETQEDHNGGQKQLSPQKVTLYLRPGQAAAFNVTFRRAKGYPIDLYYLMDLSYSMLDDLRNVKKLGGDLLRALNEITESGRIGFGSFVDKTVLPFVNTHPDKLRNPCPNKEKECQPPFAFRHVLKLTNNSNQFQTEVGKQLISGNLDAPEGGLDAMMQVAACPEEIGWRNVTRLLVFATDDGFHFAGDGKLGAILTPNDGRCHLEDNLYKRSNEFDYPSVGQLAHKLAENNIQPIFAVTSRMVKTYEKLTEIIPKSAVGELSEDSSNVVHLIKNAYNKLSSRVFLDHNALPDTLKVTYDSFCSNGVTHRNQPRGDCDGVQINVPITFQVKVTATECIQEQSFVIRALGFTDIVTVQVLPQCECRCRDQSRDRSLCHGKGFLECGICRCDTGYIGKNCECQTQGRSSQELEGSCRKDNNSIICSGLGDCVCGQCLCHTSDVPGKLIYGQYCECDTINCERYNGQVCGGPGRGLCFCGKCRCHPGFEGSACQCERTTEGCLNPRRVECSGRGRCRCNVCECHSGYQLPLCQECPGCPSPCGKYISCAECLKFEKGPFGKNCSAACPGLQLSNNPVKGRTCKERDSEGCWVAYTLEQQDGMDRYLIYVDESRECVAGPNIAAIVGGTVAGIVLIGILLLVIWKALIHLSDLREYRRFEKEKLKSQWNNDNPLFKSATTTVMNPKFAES
RORA act – activators of orphan receptor RORA, primary screen, cell-based, luminescence; Nuclear receptor ROR-alpha (Homo sapiens), P35398; AID 560, 2006; CHO-K1 Gal4-RORA LBD luciferase reporter; percent increase over mock-subtracted basal signal; activation, % at 10 µM; hit rate 1.5% among 65,000;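 active = activation above the mean of all tested compounds plus 3 SD, cut at about 49% in these data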;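 also: 0% = DMSO-treated RORA cells and 100% = added signal equal to DMSO minus mock-transfected cells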
MT1-MMP txn act – MT1-MMP promoter reporter activation – cell-based, luciferase luminescence, primary screen. hit rate 0.16% among 86,000. AID 750, 2007. activation factor at 10 µM. HT1080 MT1-MMP promoter luciferase reporter, overnight; hits give high values;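 active = activation factor of at least 2 for MT1-MMP transcription at 10 µM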
CD11b adhes inh – inhibitors of CD11b/CD18 adhesion to fibrinogen, primary screen, K562 cells, luminescence. Integrin beta-2 (Homo sapiens) + Integrin alpha-M (Homo sapiens), P05107+P11215. ATPlite luminescence; Mn2+ added to activate the integrin. inhibition, % at 10 µM. hit rate 0.54% among 93,000. AID 1497, 2009;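 active = primary inhibition of 50% or more at 10 µM, then 40% or more on retest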
SF1 activator – activators of human SF-1, primary screen, cell-based, CHO-K1, Gal4-SF-1 LBD, luciferase luminescence | hit rate 1.9% among 65,000 | activation, % at 10 µM | Steroidogenic factor 1 (Homo sapiens), Q13285 | CHO-K1 Gal4-SF-1 LBD luciferase reporter; % increase over DMSO SF-1-specific signal;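 active = activation above the mean activation of all tested compounds plus 3 SD, cut at about 50% in these data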
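Material: Gal4–SF-1 LBD one-hybrid luciferase reporter in CHO-K1 cells | Amount: 4,000 cells per well | Compound dosing: 10 µM single point, 1% DMSO | Schedule: 20 h compound treatment, 37 °C | Measured by: SteadyLite luciferase luminescence | Evaluation: Percent activation versus DMSO | Control set: DMSO-treated SF-1-transfected cells as negative, DMSO-treated mock-transfected cells lacking SF-1 as background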
* = called active by the depositor; · = no result given. Compounds with a hit are over-represented: about 2.1% of the library has one in this group of screens.

SMILES | TNAP act mid DEA | Mac1 fbg enh | RORA act | MT1-MMP txn act | CD11b adhes inh | SF1 activator
c1cncc(C2Nc3ccccc3-c3nc4ccccc4n32)c1 (centres undefined) | 0.8 | -3 | 58* | · | 6 | 38
CCCC/C=C/C(NC(=O)OCc1ccccc1Cl)c1ccccc1 (centres undefined) | · | · | · | 1.2 | · | ·
O=C(NCCN1C(=O)C2C3C=CC(C3)C2C1=O)Nc1ccccc1 (centres undefined) | 1 | 1 | 16 | 1.1 | -6 | -3
Nc1cc(C2CCCC2)nn1-c1ccccc1 | 0.9 | -2 | 62* | 1.5 | 34 | 49
CCC1=C2CC[C@H]3C(=O)N(CC)C(=O)[C@H]3[C@H]2[C@@]2(Cc3ccccc3)C(=NCC3CC3)OC(=O)N2C1=O | · | · | · | 1.1 | · | ·
CCOC(=O)c1ccc(NC(=O)C2CCN(S(=O)(=O)CC)CC2)cc1 | 1 | -2 | 0 | 1.1 | -8 | 0
Cc1ccc(-c2[nH]n3c(=O)c4c(nc3c2C)CCCC4)cc1 | 0.9 | · | 36 | 1.1 | · | 36
Clc1ccccc1OCc1nnc(-c2ccccc2Br)o1 | 0.9 | -1 | 83* | 1.6 | 6 | 94*
CCn1c(SCC(=O)c2cccs2)nnc1-c1ccco1 | 0.9 | 3 | 7 | 1.3 | -15 | 54*
CCn1nccc1C(=O)Nc1cc(Cl)ccc1Cl | 0.9 | 4 | -5 | 1 | 4 | 3
COc1ccc(CCC(=O)Nc2ccc3c(c2)OCCO3)cc1 | 0.9 | -3 | 56* | 1.3 | -2 | -13
COCCCNC(=O)c1c(N)n(/N=C/c2ccccn2)c2nc3ccccc3nc12 | 0.9 | · | 10 | 1.1 | · | 11
N=C1C(c2nc3ccccc3s2)=C(O)CN1Cc1ccco1 | 1 | 2 | 36 | 1.4 | 2 | 52*
CN(C)CCCn1c(SCC(=O)N2c3ccccc3Sc3ccccc32)nc2ccccc2c1=O | · | 5 | · | · | 36 | ·
Cc1cc(OCC(=O)N2CCCC2)cc(C)c1Cl | 0.8 | 0 | -13 | 1.5 | 13 | -10
CCCCNC(=O)C(c1ccc(OCC(=O)OC)c(C(=O)OC)c1)N(CCC1=CCCCC1)C(=O)CCCCCN1C(=O)NC(c2ccc(-c3ccccc3)cc2)C(C(=O)OCc2ccccc2)=C1C (centres undefined) | · | · | · | 1.3 | · | ·
COc1ccc(C(=O)Nn2cnnc2)c(OC)c1 | · | 4 | · | 1.1 | -5 | ·
Cc1ccccc1NC(=O)CN1C(=O)S/C(=C\c2cccn2-c2cccc(C(=O)O)c2)C1=O | · | -2 | · | · | -14 | ·
CCCCn1cnc2c(cnn2-c2ccc(F)cc2)c1=O | 0.9 | · | 34 | · | · | 43
Oc1c(Cl)cc(Cl)cc1CNc1ccc(Br)cn1 | 0.8 | -2 | -5 | 1.1 | -3 | 20
O=C(O)CCc1nc(-c2ccc(Cl)cc2)no1 | 1 | 2 | -10 | · | 1 | -1
CCOC(=O)N1CCN(c2ccc(C(=O)c3ccccc3)cc2F)CC1 | 0.8 | -2 | 58* | 1.4 | 15 | 36
Clc1ccc(SCc2cn3ccsc3n2)cc1 | 0.7 | -6 | 30 | 1.9 | 10 | 58*
Cc1ccc2c(c1)C(N1CCCC1=O)CC(c1ccco1)N2 (centres undefined) | 0.9 | -4 | 52* | 0.2 | 57 | 58*
O=C(COc1ccccc1)Nc1nccs1 | · | · | · | 1.3 | · | ·
Cc1nn2c(-c3ccncc3)nnc2c2ccccc12 | 0.9 | 0 | -5 | 1.1 | -57 | -10
O=C(c1cc(-c2cccs2)on1)N1CCOCC1 | 0.9 | -2 | 51* | 1.3 | 4 | 48
O=C(Nn1c(-c2ccc(F)cc2)nc2ccccc2c1=O)C1CCCCC1 | · | -5 | · | 1.2 | -2 | ·
Cc1csc(NC(=O)c2cnc3ccccn3c2=O)n1 | 1 | · | 34 | 1.3 | · | 61*
